# PG9 binder: PG9 antibody binding by small molecule; TR-FRET gp120-PG9 antibody binding; inhibition, % at 6.7 µM; 0.43% of 360,000 active; AID 624416; in the data active = inhibition above about 8.5%
# NR2E3 ag-1: agonists of human nuclear receptor NR2E3; GST-NR2E3/biotin-RetCOR TR-FRET, 1536-well; inhibition of corepressor binding, % at 4.78 µM; 0.12% of 320,000 active;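 active = percent inhibition above the cutoff of mean plus 3 SD of all tested compounds, set per screening campaign, cut at about 20% in these data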;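 also: 0% = DMSO wells and 100% = biotin wells as full block of FRET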
# Target sequence (Q9Y5X4 whole entry, looked up): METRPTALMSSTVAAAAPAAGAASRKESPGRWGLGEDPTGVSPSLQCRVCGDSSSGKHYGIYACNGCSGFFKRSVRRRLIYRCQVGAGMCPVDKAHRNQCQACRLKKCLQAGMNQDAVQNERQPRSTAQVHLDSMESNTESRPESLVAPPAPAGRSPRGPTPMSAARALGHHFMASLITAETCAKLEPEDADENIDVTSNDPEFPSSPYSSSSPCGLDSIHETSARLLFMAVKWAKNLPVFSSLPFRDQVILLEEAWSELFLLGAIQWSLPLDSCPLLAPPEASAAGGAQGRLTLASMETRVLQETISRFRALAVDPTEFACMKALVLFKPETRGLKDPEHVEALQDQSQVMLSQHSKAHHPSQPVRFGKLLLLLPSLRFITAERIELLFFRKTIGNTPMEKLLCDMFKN
#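 system = GST-tagged NR2E3 plus biotinylated RetCOR corepressor | input = 1.35 nM GST-NR2E3 | also added = 7 nM biotin-RetCOR | schedule = 5 h incubation at 4 °C | measured by = TR-FRET with europium anti-GST and streptavidin-D2, 340 nm excitation | read-out = percent loss of FRET ratio relative to control wells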
# NR2E3 ag-2: agonists of human NR2E3 nuclear receptor | Q9Y5X4 | CHO-S Gal4-NCOR/VP16-NR2E3 two-hybrid, luciferase | inhibition of corepressor binding, % at 3.98 µM | 0.35% of 360,000 active | AID 602229;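 active = inhibition above the mean of all tested compounds plus 3 SD, cut at about 70% in these data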;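 also: 0% = DMSO with NR2E3 transfected cells and 100% = cells lacking NR2E3 construct; higher means lower luciferase signal from less NR2E3 corepressor binding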
# NR1D1 modulator: modulators of human Rev-erb alpha DNA binding | Rev-erbα–FITC-DNA binding, fluorescence polarization, 90 min | activity, % at 10 µM | 0.79% of 370,000 active | AID 1259318 | P20393;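 active = activity above about 14%, limit read from the data; passing the limit was not always enough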;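 also: 0% = DMSO wells with 35 nM protein and 100% = DMSO wells with 750 nM protein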
# PG9 binder conf: confirmation of small molecules binding HIV-1 gp120 antibody PG9. TR-FRET PG9 antibody binding, biochemical. inhibition, % at 6.7 µM. shares compounds with PG9 binder. 90% of 1,500 active; in the data active = inhibition above about 9%
# PGV04 Ab binding: counter-screen for PG9 binders: binding control antibody PGV04; shares compounds with PG9 binder; TR-FRET PGV04 antibody-gp120 binding, biochemical; inhibition, % at 6.7 µM; 95% of 1,500 active; AID 651604; in the data active = inhibition above about 9.5%
# PG9 binder DR: PG9 antibody binding, dose response | 95 tested, under 10 active | IC50, µM | shares compounds with PG9 binder | TR-FRET PG9 antibody-gp120 binding inhibition; in the data active = IC50 below about 10 µM
# PGV04 binding DR: binds control antibody PGV04 in PG9 counter-screen; 20% of 95 active; TR-FRET binding to control antibody PGV04; shares compounds with PG9 binder; IC50, µM; AID 651937
# PG126 binding DR: counter-screen for PG9 binders: binding to control antibody PG126. shares compounds with PG9 binder. TR-FRET binding to antibody PG126, counterscreen. IC50, µM. 20% of 95 active. AID 651939
# An asterisk follows results filed as active; i = inactive; · = no result given. Only some compounds are listed: those with a hit (about 1.5% of all), similar ones and a draw of the others. Rule as the data show it, unless noted: active = IC50 below about 9 µM; inactive = the rest.
SMILES,PG9 binder,NR2E3 ag-1,NR2E3 ag-2,NR1D1 modulator,PG9 binder conf,PGV04 Ab binding,others
CCOC(=O)CNC(=O)CSc1nc(C)cc(C)c1C#N,-1,2,2,-6,·,·,
COC(=O)c1cc(-c2ccc(Br)cc2)c2c(=O)[nH]c(=O)n(C)c2n1,20*,3,7,9,29*,16*,PG9 binder DR=>67;PGV04 binding DR=i;PG126 binding DR=i
CC(=O)c1cccc(NC(=O)c2cccc(N3C(=O)c4ccccc4C3=O)c2)c1,22*,4,-9,-10,25*,22*,PG9 binder DR=i;PGV04 binding DR=i;PG126 binding DR=i
Cc1ccccc1NC(=O)CSc1nc(COc2ccccc2)nc2ccccc12,2,1,12,-2,·,·,
COc1ccc(CC(=O)Nc2ccc(N3CCN(c4ccc(OC)cc4)CC3)c(C#N)c2)cc1,9.1*,2,-15,8,18*,24*,
COc1ccc(OC[C@@H](O)CN2CCC(C(O)(c3ccccc3)c3ccccc3)CC2)cc1,·,·,·,-7,·,·,
CN1C(=O)CC(C)(c2ccccc2)C1=O (stereo not given),·,·,·,0,·,·,
Cc1ccc(-n2c(Cc3cccs3)nnc2SCC(=O)Nc2cccc3ccccc23)cc1,·,·,·,-1,·,·,
CC(=O)c1sc(NC(=O)c2ccco2)nc1-c1ccccc1,·,5,-139,·,·,·,
O=C(c1ccccc1I)N1CCC(Oc2cccnc2)CC1,·,·,·,0,·,·,
Cc1cc(=O)oc2cc(NC(=O)C3COc4ccccc4O3)ccc12 (stereo not given),16*,8,-36,11,39*,33*,PG9 binder DR=>67;PGV04 binding DR=i;PG126 binding DR=i
Nc1nc(F)nc2c1ncn2[C@@H]1O[C@H](CO)[C@@H](O)[C@@H]1O,-1,3,9,2,·,·,
CC(=O)c1ccc(N2CCN(c3ncc(C(F)(F)F)cc3Cl)CC2)cc1,1,3,0,-4,·,·,
COC(=O)[C@]12C=CCN1[C@H](c1ccc(OC)c(OC)c1)c1c(c3ccccc3n1S(=O)(=O)c1ccc(C)cc1)C2,·,·,·,8,·,·,
CCOc1ccc(CN2CCC(C(=O)N3CCN(c4ccccc4F)CC3)CC2)cc1OC,-2,2,-7,-9,·,·,
CC(=O)c1cc(-c2ccccc2)n(CC(=O)NCc2ccccc2)c1C,·,·,·,-8,·,·,
Cc1ccc(SCCC(=O)Nc2ccc(OCc3ccccc3)cc2)cc1,9.2*,4,-30,3,15*,19*,
COc1ccc2c(C)cc(=S)[nH]c2c1,19*,·,-11,-3,8.6*,9.5*,
Cc1cc(N2C(=O)C(O)=C(C(=O)c3ccc(C)o3)C2c2cccc(Cl)c2)no1 (stereo not given),8.7*,·,-3,-2,17*,24*,
COC(=O)c1sc(NC(=O)CSc2nc3cccnc3n2C)nc1C,22*,-4,-11,3,33*,45*,
Cc1nnc(NC(=O)c2ccc(-c3ccc(Cl)cc3)o2)s1,11*,-5,-3,5,13*,27*,
CC(=O)c1ccc(N2CCN(C(=S)Nc3cc(C)ccc3C)CC2)cc1,12*,-1,-19,8,8.8*,15*,
CC(=O)c1ccc(NC(=O)CSc2ccc(-c3ccc4c(c3)OCO4)nn2)cc1,10*,-30,-8,14,15*,29*,
CSCCCNC(=O)c1oc(=O)c2ccccc2c1-c1ccc(C)cc1,·,·,·,0,·,·,
CCN(CC)CCN1C(=O)C(O)=C(C(=O)c2ccco2)C1c1ccccn1 (stereo not given),-1,1,7,-1,·,·,

# Screens (PubChem)
